# An excerpt weighted towards active compounds, which were near 2% of everything screened.
# PvdQ inh: P. aeruginosa PvdQ acylase inhibitors, primary screen, biochemical, fluorescence, plate reader and imaging, single point; purified PvdQ acylase; inhibition, % at 10 µM; AID 488965, 2010; PvdQ acylase [Pseudomonas aeruginosa LESB58]; 0.063% of 340,000 active; in the data active = inhibition above about 30%, passing the limit was not always enough;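 also: 0% = vehicle neutral wells and 100% = reference inhibitor wells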
# PLC-gamma1 inh: PLC-gamma1 enzyme inhibitors, primary screen, biochemical, fluorescence, purified enzyme; 1-phosphatidylinositol 4,5-bisphosphate phosphodiesterase gamma-1 (Homo sapiens), P19174; fluorogenic substrate; inhibition, % at 12.2 µM; 0.84% of 370,000 active; AID 720700, 2013
# IMP-1 inh: IMP-1 metallo-beta-lactamase inhibitors, primary screen, biochemical, epi-absorbance readout, Pseudomonas aeruginosa enzyme. metallo-beta-lactamase IMP-1 (Pseudomonas aeruginosa). purified IMP-1, nitrocefin hydrolysis, epi-absorbance fluorescence. inhibition, % at 5.6 µM. 0.45% of 290,000 active. AID 1556, 2009;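 active = inhibition above the mean plus 3 SD of all compounds in the same screening run, cut at about 4.5% in these data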;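 also: 0% = IMP-1 with DMSO and 100% = DMSO wells lacking enzyme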
#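 System: Purified recombinant IMP-1 metallo-beta-lactamase enzyme | Measured by: Fluorescence quenching readout, ex 480/em 530 nm | Replication: Singlicate | Incubation: 15 min preincubation plus 25 min reaction at 25 °C | Evaluation: Percent inhibition from optical density relative to buffer-blank wells | Benchmarks: DMSO with and without IMP-1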
# VIM-2 inhibitor: VIM-2 metallo-beta-lactamase inhibitors, primary screen, biochemical, epi-absorbance readout, Pseudomonas aeruginosa enzyme. purified VIM-2, nitrocefin hydrolysis, epi-absorbance fluorescence. inhibition, % at 5.6 µM. 0.89% of 290,000 active;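 active = inhibition above the mean of all tested compounds plus 3 SD, cutoff set per screening run, cut at about 7.5% in these data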;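 also: red hydrolysis product quenches plate fluorescence so inhibitors raise well fluorescence; 0% = enzyme with DMSO and 100% = DMSO without enzyme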
# PLC-beta3 inh: human PLC-beta3 inhibitors, primary screen, biochemical, fluorescence. inhibition, % at 12.2 µM. 1-phosphatidylinositol 4,5-bisphosphate phosphodiesterase beta-3 (Homo sapiens), Q01970. 0.18% of 370,000 active. AID 720704, 2013. Purified PLC-beta3, fluorogenic substrate; in the data active = inhibition above about 11%;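 also: 0% = median of compound wells on plate and 100% = full blocker control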
# VIM-2 confirm: P. aeruginosa VIM-2 enzyme inhibition – biochemical, epi-absorbance, HTS, confirmation; 73% of 200 active; purified VIM-2 enzyme, nitrocefin absorbance; inhibition, % at 5.6 µM; shares compounds with IMP-1 inh; AID 1860, 2009; in the data active = inhibition above about 8%;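 also: 0% = enzyme with vehicle and 100% = no enzyme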
# TEM-1 inh 2: Serine beta-lactamase TEM-1 inhibition, biochemical epi-absorbance counter-screen for IMP-1/VIM-2 inhibitor program; TEM-1 beta-lactamase, nitrocefin absorbance inhibition; 50% of 200 active; inhibition, % at 5.6 µM; shares compounds with IMP-1 inh; in the data active = inhibition above about 0.66%
# IMP-1 inh conf: IMP-1 metallo-beta-lactamase inhibitors, confirmation, biochemical, epi-absorbance, hits shared with VIM-2 screen | 60% of 200 active | purified IMP-1 enzyme, absorbance substrate hydrolysis | inhibition, % at 5.6 µM | AID 2189, 2009 | shares compounds with IMP-1 inh; in the data active = inhibition above about 4.9%;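 also: 0% = enzyme with vehicle and 100% = vehicle without enzyme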
# PLCg1 ctr: PLC-gamma1 enzyme inhibitors, counter-screen for PLC-beta3 inhibitor project, biochemical, fluorescence; shares compounds with PLC-gamma1 inh; purified PLC-gamma1, fluorogenic substrate; inhibition, % at 12.3 µM; 3.1% of 3,300 active
# PLCbeta3 conf: PLC-beta3 inhibitor confirmation, biochemical, fluorescence, purified enzyme; shares compounds with PLC-gamma1 inh; fluorogenic substrate fluorescence; inhibition, % at 12.3 µM; 1% of 3,300 active; in the data active = inhibition above about 11%
# The depositor's hits bear a star; . = no result given. Rule as the data show it, unless noted: active = inhibition above about 9.5%; inactive = the rest.
SMILES,PvdQ inh,PLC-gamma1 inh,IMP-1 inh,VIM-2 inhibitor,PLC-beta3 inh,PLCg1 ctr,PLCbeta3 conf,others
Cc1noc(C)c1S(=O)(=O)N(C)C[C@H]1OCc2cn(nn2)CCCC(=O)N([C@@H](C)CO)C[C@@H]1C,.,1,.,.,-2,.,.,
CCC(C)NC(=O)CNC(=S)N(Cc1ccccc1)Cc1cccnc1 (stereo unspecified),-8,9.7*,-4,-1,4,1,2,
CCOc1cc(CNCCc2ccc(S(N)(=O)=O)cc2)ccc1OCC(=O)NC(C)(C)C,-20,1,-3,-4,5,.,.,
CC(c1ccccc1)n1c(-c2ccccc2F)n[nH]c1=S (stereo unspecified),-10,9.9*,6.4*,9.1*,8,5,2,VIM-2 confirm=11*;TEM-1 inh 2=-4;IMP-1 inh conf=2
CCC(=O)c1cn(CC(=O)NCc2ccco2)c2ccccc12,2,10.0*,-2,-2,2,-1,2,
CC1(C)CC(=O)C2=C(C1)OC(N)=C(C#N)C2C#Cc1ccccc1 (stereo unspecified),-8,-18,-1,-4,-20,.,.,
CCOc1ccc(C(=O)N(CN2CCCC2=O)c2ccccc2)cc1,-6,9.9*,-2,-4,2,-1,-1,
CCCCOc1ccc(C(=O)NC2CCCCN(Cc3cccc(C(F)(F)F)c3)C2=O)cc1 (stereo unspecified),.,10*,.,.,6,3,2,
COC(=O)[C@H]1CN(C(=O)c2ccccc2)C(=O)N1,-17,-1,0,1,1,.,.,
CCc1ccc(S(=O)(=O)/N=C2\C=C(NS(=O)(=O)c3ccccc3)C(=O)c3ccccc32)cc1,11,0,-6,-6,-10,.,.,
COc1ccc(C(C)NCCC(c2ccc(OC(C)C)cc2)c2ccccc2OC)cc1 (stereo unspecified),-16,16*,0,-2,0,-1,0,
COC(=O)[C@]12C[C@H](CC(=O)NCc3ccccc3)C(=O)N(Cc3cccc4ccccc34)C1=C[C@H](C(C)(C)C)O[C@@H]2C,.,6,.,.,0,.,.,
CCOc1ccc(-c2n[nH]c(C)c2Oc2ccccc2OC)c(O)c1,4,9.6*,0,-4,3,-4,-2,
O=C(O)CCCN1C(=O)/C(=C/C=C/c2ccco2)SC1=S,-4,23*,10*,7,-15,18*,-15,VIM-2 confirm=-1;TEM-1 inh 2=-4;IMP-1 inh conf=-3
Cc1ccc(C(=O)NCCN2C3=NC[C@@H](Cc4ccccc4)N3C[C@H]2Cc2ccc(O)cc2)cc1Br,-11,9.9*,-1,1,4,1,0,
Cc1cccc(NC(=O)c2c(O)c3cccc4c3n(c2=O)CCC4)n1,.,.,-2,-1,.,.,.,
NC1=NC2(CCC(c3ccccc3)CC2)n2c(nc3ccccc32)N1 (stereo unspecified),-9,18*,-3,-3,14*,3,2,
O=C(O)c1cc2c(cc1Cl)N1CCCCCC1=NS2(=O)=O,-17,19*,-4,-2,0,-6,-1,
O=C(N/N=C/c1ccc(N2CCOCC2)c([N+](=O)[O-])c1)c1ccc(F)cc1,-3,0,-4,-4,0,.,.,
CCOc1cc(CNCCO)c(Cl)cc1OCC(=O)NCCc1ccccc1,-5,4,-3,-1,12*,-6,-2,
CCOC(=O)CC[C@H]1CC[C@]2(CCCN(C(=O)c3cccnc3)C2)O1,.,-1,.,.,5,.,.,
COc1ccc(OC)c(C(=O)CC2OC(=O)c3ccccc32)c1 (stereo unspecified),-18,-30,-4,-1,-39,.,.,
COCCCNCC1C(Oc2ccc(Cl)cc2)C(=O)N1c1ccccc1C (stereo unspecified),-6,9.9*,-4,-4,-1,-3,-2,
O=C(CSc1nc2ccccc2c(=O)n1-c1ccccc1)Nc1ccc2c(c1)CCC2,.,4,.,.,4,.,.,
Cc1ccc(S(=O)(=O)n2ccc(-c3c(-c4ccc(Cl)cc4)noc3C)n2)cc1,.,1,.,.,2,.,.,
SMILES,PvdQ inh,PLC-gamma1 inh,IMP-1 inh,VIM-2 inhibitor,PLC-beta3 inh,PLCg1 ctr,PLCbeta3 conf,others
Cc1ccc(S(=O)(=O)CCc2nnc(NC(=O)C3CCCO3)s2)cc1 (stereo unspecified),12,9.6*,-1,3,9,0,-1,
O=C(CN1CCCC1)NC1C2CC3CC(C2)CC1C3 (stereo unspecified),0,0,1,-2,3,.,.,
COc1ccc([C@H]2OC(=O)C[C@H]2C(=O)N2CCN(c3ccccc3Cl)CC2)cc1OC,.,-3,.,.,5,.,.,
O=C1C=C(O)c2c(O)cc(O)c(O)c2C1=O,-8,31*,.,.,15*,6,1,
CCc1ccccc1NC(=O)CN1CCN(C(=O)CNC(=O)c2ccccc2F)CC1,-9,0,.,.,-4,.,.,
CN(C)c1ncnc2[nH]ncc12,-8,13*,.,.,6,-2,1,
COc1ccccc1Nc1nc(-c2sc(NC(=O)C(C)(C)C)nc2C)cs1,1,-16,-3,-2,-20,.,.,
COc1ccc(C(=O)NC(C(=O)NCC2CCCO2)C(C)C)cc1 (stereo unspecified),-10,10*,-3,0,5,-3,-3,
COc1cc(Cn2cc([C@]34C[C@H]5C(=O)N(C)CC(=O)N5[C@H]3N(S(=O)(=O)c3ccccc3)c3ccccc34)c3ccccc32)cc(OC)c1,.,-1,.,.,-3,.,.,
O=C(Cc1ccccc1Cl)Nc1cccc(S(=O)(=O)N2CCOCC2)c1,-15,9.9*,0,-1,2,-3,-3,
O=C(NCCCN1CCCC1)c1ccc(CSCc2cccc(Cl)c2)o1,7,1,-3,-3,2,.,.,
COC(=O)c1cn(CC(=O)NCc2ccco2)c2ccccc12,-5,13*,-3,-3,5,-5,-3,
COCCCNc1nc2c(c(=O)n(Cc3ccc(F)cc3)c(=O)n2C)n1C,-11,6,-3,-1,-3,.,.,
COC(=O)[C@]1(CNC(C)=O)CC(=O)N(Cc2ccc(Cl)cc2)[C@@H]1c1ccc(OC)cc1,.,11*,.,.,1,-9,-4,
O=C(NC(=S)NCC1CCCO1)c1cccc([N+](=O)[O-])c1 (stereo unspecified),-5,9.6*,-3,0,12*,-1,2,
